ABCG2 inh: human ABCG2 inhibition, ABCB1 as counter-screen; IgMXP3 cells, JC-1 efflux, flow cytometry; inhibition, % at 6.6 µM; 0.1% of 190,000 active; AID 1325;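 active means inhibition above 80%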;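 further: 0% = DMSO and 100% = nicardipine control wells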
Target sequence (Q9UNQ0 whole entry, looked up): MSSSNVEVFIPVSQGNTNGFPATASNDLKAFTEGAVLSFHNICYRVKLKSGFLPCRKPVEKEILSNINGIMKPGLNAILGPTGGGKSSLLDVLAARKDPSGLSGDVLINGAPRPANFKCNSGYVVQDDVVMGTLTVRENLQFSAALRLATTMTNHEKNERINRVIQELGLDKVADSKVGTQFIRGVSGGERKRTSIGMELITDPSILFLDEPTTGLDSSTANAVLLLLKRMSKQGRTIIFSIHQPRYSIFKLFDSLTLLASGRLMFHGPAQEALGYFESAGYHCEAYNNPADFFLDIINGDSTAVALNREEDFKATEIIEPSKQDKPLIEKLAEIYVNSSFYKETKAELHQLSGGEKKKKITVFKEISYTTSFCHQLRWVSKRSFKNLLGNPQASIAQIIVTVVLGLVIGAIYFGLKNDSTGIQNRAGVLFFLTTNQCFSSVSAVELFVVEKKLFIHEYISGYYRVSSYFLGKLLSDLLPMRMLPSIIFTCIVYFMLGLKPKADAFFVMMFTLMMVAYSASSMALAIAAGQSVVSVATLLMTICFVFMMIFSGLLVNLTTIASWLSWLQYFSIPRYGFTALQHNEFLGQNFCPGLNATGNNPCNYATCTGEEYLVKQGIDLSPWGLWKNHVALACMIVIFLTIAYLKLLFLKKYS
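material = IgMXP3 (ABCG2) plus far-red-tagged CCRF-Adr (ABCB1) cells | amount = 3 million cells/mL, equal mix of both lines | also added = JC-1 transporter substrate | dosing = one concentration, 6.6 µM final | schedule = 10 min at 25 °C | measured by = flow cytometric JC-1 green MFI at 530 nm | read-out basis = percent efflux inhibition, scaled nicardipine 100% to DMSO 0%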
L major viab: Leishmania major promastigote growth inhibition | inhibition, % at 10 µM | AID 1063 | 9% of 200,000 active | Leishmania major promastigotes, resazurin fluorescence viability;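 further: promastigotes grown with compound for 44 hours at 28 °C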
Avidin fluor: compound fluoresces at 488/530 nm on avidin beads; compound fluorescence 488/530 nm, flow cytometry; hits give high values; fluorescence (KMESF) at 10 µM; 0.38% of 220,000 active; AID 1775; in the data active means fluorescence above about 47
PKD1 kinase inh: PKD1 (human) kinase inhibition; Q15139; PKD1 kinase fluorescence polarization assay; inhibition, % (no concentration beside the values); 0.056% of 200,000 active; AID 797
GSH bead fluor: compound fluoresces at 488/530 nm on GSH beads. GSH beads flow cytometry, compound fluorescence 488/530 nm; hits give high values. fluorescence (KMESF) at 10 µM. 0.25% of 190,000 active. AID 1776; in the data active means fluorescence above about 89;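 further: glutathione beads carrying GST-tagged Bcl family fusion proteins plus one bare bead set; values are compound well signal with DMSO vehicle wells as background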
ABCB1 block: human ABCB1 inhibition, ABCG2 as counter-screen | CCRF-Adr cells, JC-1 efflux, flow cytometry | AID 1326 | 0.067% of 190,000 active | P08183 | inhibition, % at 6.6 µM; in the data active means inhibition above about 40%;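 further: 0% = vehicle and 100% = reference inhibitor; higher value means more JC-1 retained so stronger ABCB1 efflux block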
* = called active by the depositor; nt = not tested or not shown; ! = repeats disagree. Only a selection was taken, and hits are over-represented in it overall. Unless noted, no stated cut-off is given here; in the data, active means inhibition above about 50%; inactive means the rest.

SMILES	ABCG2 inh	L major viab	Avidin fluor	PKD1 kinase inh	GSH bead fluor	ABCB1 block
Cc1cccc(Nc2nnc(SCC(=O)NCc3cccs3)s2)c1	11.9	6.9	9	0.0	14	0.7
Cc1ccc(-n2nc(C(=O)NCc3ccc(C)o3)c3c4ccccc4n(C)c3c2=O)cc1	24.9	11.7	12	9.4	32	3.1
Cc1cc2nc(N=C(N)N)nc(C)c2cc1C	-1.1	99.8*	13	-8.8	12	-0.3
COc1ccc(NC(=S)NCCCCCC(=O)C[N+](=O)[O-])cc1	-0.7	2.7	12	4.1	17	-1.2
CC(C)C1CCC(C(=O)N[C@H](Cc2ccccc2)C(=O)O)CC1 (some centres not stated)	0.9	nt	7	nt	70	nt
O=C(c1cccc(F)c1)N1CCC(N2CCCCCC2)CC1	1.8	87.4*	21	1.1	11	1.1
CSc1ccc(C(=O)C2CCCN(Cc3cccn3-c3cccnc3)C2)cc1 (configuration not stated)	10.8	85.2*	7	-7.0	19	7.0
Cn1cccc1Cc1nnc(SCC(=O)Nc2cccc(Cl)c2)n1-c1ccc(F)cc1	11.7	61.8*	23	-9.5	15	1.5
Cc1ccc(Nc2nc(-c3sc(NC(=O)c4ccco4)nc3C)cs2)cc1	1.3	60.6*	10	0.3	30	-0.2
O=c1[nH]ncn1-c1ccc(Br)cc1	6.2	-5.8	5	3.8	13	1.2
Cc1cc(C)n(CC(=O)O)n1	1.5	-2.1	16	-1.6	17	0.6
Cc1onc(-c2ccccc2Cl)c1C(=O)O/N=C(\N)c1ccc([N+](=O)[O-])o1	nt	nt	3	nt	nt	nt
O=C(/C=C/c1ccc(OC2CSC2)cc1)c1ccc(Cl)cc1	2.7	53.7*	7	-14.9	4	-0.9
CCCNCC1COc2ccccc2O1 (configuration not stated)	-1.4	39.3	27	0.4	22	0.1
Cc1cccc(C)c1NC(=O)COC(=O)c1ccc([N+](=O)[O-])o1	0.0	-10.7	12	-1.9	17	0.1
Cc1ccc(Nc2nnc(SCC(=O)NCc3ccco3)s2)cc1	1.7	-4.6	7	-4.8	259*	0.3
O=C(Nc1ncn[nH]1)c1ccc([N+](=O)[O-])cc1[N+](=O)[O-]	1.4	-6.2	24	-6.5	23	0.1
Cc1ccc(C)c(C(=O)Cn2ncc(Cl)c(Cl)c2=O)c1	0.9	95.3*	8	1.3	13	0.1
CCOC(=O)c1ccc(NC(=S)N2CCSC2c2ccc(OC)cc2)cc1 (configuration not stated)	-2.2	7.6	3	-11.4	17	0.3
OCCNCc1ccc(-c2ccccc2)cc1	-5.8	62.5*	21	1.1	15	-0.8
CCC(C)(C)C1CCC(=NNC(=S)Nc2cccnc2)CC1 (configuration not stated)	2.1	0.2	13	-6.0	13	1.1
COc1ccc(CCNCC(O)Cn2c3ccccc3c3ccccc32)cc1OC (configuration not stated)	1.3	100.3*	8	-10.8	23	4.3
O=C(Cn1c(=O)oc2cc(S(=O)(=O)N3CCCC3)ccc21)N1CCN(c2ccccn2)CC1	-0.7	100.2*	7	-20.5	17	0.0
O=[N+]([O-])c1ccc(/C=N/Nc2nc(N3CCCCCC3)nc(N3CCCCCC3)n2)o1	2.6	100.1*	6	-13.8	17	-0.1
CCOCCCNC(=O)/C=C1\Sc2ccccc2N(Cc2ccccc2F)C1=O	10.2	9.7	9	-11.1	23	1.5
SMILES	ABCG2 inh	L major viab	Avidin fluor	PKD1 kinase inh	GSH bead fluor	ABCB1 block
CC(OC(=O)c1ccccc1Br)C(=O)Nc1nc(-c2cccc([N+](=O)[O-])c2)cs1 (configuration not stated)	5.2	1.5	10	-10.7	11	0.2
CC(C)CCN1CCN(Cc2cccc(-n3cccn3)c2)CC1CCO (configuration not stated)	0.8	83.2*	8	-6.1	10	0.6
O=C(c1ccc(N2CCCCC2)c([N+](=O)[O-])c1)N(c1ccccn1)c1ccccn1	7.9	-1.3	7	-1.0	8	1.0
CCS(=O)(=O)c1ccc(N=Nc2ccc(O)c3ncccc23)c(OC)c1	-1.4	99.9*	20	10.3	8	-0.8
COCCCNC(=O)CN1C(=O)/C(=C\c2ccc(C)cc2)Sc2ccccc21	8.8	43.0	14	-11.5	6	1.1
COc1cc(CN(C(=S)NCC(=O)NC2CCCC2)C2CCCC2)cc(OC)c1OC	0.2	2.1	3	-3.6	6	1.3
CC(=O)N1CCC(N2CCN(Cc3ccc(C)cc3)C(CCO)C2)CC1 (configuration not stated)	2.5	18.6	9	-1.6	13	1.5
Cc1ccc(C2=NC3(CCCC3)N=C2SCC(=O)Nc2ccc3c(c2)OCCO3)cc1	3.3	72.9*	nt	-8.8	17	1.0
Cc1ccccc1OCC(=O)Nc1ccccc1N1CCCCC1	3.0	31.3	9	-9.9	16	0.3
Cc1cc(-c2ccccc2)nc(N2CCC(C(=O)NCC3CCCCC3)CC2)n1	nt	-0.5	nt	-10.7	nt	nt
CCOC(=O)c1c(NC(=O)C2CCCN(S(=O)(=O)c3ccccc3)C2)sc2c1CCCC2 (configuration not stated)	37.0	81.4*	8	-6.0	4	3.6
COc1ccccc1NS(=O)(=O)c1cccc(-n2c(O)c(C=Nc3ccccc3C(=O)O)c3ccccc3c2=O)c1	nt	nt	5	nt	nt	nt
O=C(NCC1CCCN(Cc2ccc3nonc3c2)C1)c1cccc(C(F)(F)F)c1 (configuration not stated)	1.9	87.0*	12	-0.3	11	0.4
Fc1cccc(CN2CCN(C(=S)NCCc3ccccc3)CC2)c1	14.3	37.6	10	-7.8	10	1.8
CC(=O)N(CCCN(C)C)CCC(C)CCC=C(C)C (configuration not stated)	0.5	100.3*	9	-7.7	7	0.2
Cc1ccc(CN2CCN(C3CCOCC3)CC2CCO)cc1 (configuration not stated)	2.2	61.6*	7	-2.6	19	0.2
CCC(CC)c1nnc(NC(=O)C2=NNC(=O)CC2)s1	0.5	-7.3	25	-1.1	17	0.0
CN1CCN(CCCNC(=O)c2ccc(/C=C3\Sc4ccccc4N(Cc4ccccc4F)C3=O)cc2)CC1	-0.4	99.8*	6	0.6	17	0.0
Cc1cc2cc(C(c3nnnn3C3CCCC3)N(Cc3cccnc3)Cc3ccco3)c(=O)[nH]c2cc1C (configuration not stated)	9.1	49.7	13	-0.6	48	12.3
Cc1cc(C)c2[nH]c(=O)c(CN(CC3CCCO3)C(=O)c3cnccn3)cc2c1 (configuration not stated)	4.6	3.9	8	-4.2	44	1.2
Cc1ccc(N(CC(=O)NCc2ccco2)C(=O)CCC(=O)Nc2ccccn2)cc1C	2.5	3.1	8	-4.9	254*	0.6
CCOc1cc(/C=N/NC(=O)CN2CCCCC2)ccc1OCc1cccc(Cl)c1	7.2	96.7*	10	-9.8	8	0.9

Assay outcomes deposited in PubChem BioAssay by several laboratories.
